Laboratory results from the M2OR odorant receptor database.
Changes are numbered by the printed parent chain.

Experiments:
Conditions in all cases: stereoisomer not certain
OR11H12 (Homo sapiens) = biological target: T1, OR11H12 (Homo sapiens) (UniProt B2RN74)
T1 sequence (whole entry): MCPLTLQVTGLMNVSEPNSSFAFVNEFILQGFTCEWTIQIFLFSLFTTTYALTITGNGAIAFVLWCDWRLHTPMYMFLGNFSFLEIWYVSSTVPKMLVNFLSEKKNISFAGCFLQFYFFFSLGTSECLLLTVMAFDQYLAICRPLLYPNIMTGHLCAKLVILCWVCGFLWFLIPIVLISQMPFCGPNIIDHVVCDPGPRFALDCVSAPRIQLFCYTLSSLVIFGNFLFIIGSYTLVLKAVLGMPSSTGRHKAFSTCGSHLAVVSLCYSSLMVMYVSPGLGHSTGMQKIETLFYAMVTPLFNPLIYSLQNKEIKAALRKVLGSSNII
Procedure, shortened: (§1)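 Assay methods differ from source to source, frequently being transient luciferase assays in mammalian cell lines. For each receptor–molecule pair, the label responsive (active) applies when the original authors judged the measured signal statistically different from baseline, and non-responsive (inactive) applies otherwise.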

OR11H2 (Homo sapiens) = biological target: T2, OR11H2 (Homo sapiens) (UniProt Q8NH07)
T2 sequence (whole entry): T1 sequence (whole entry) with Q7H, T33S, T49I, W68R, C156Y, M181K, R199L, S269P
Procedure, shortened: as §1

OR11H4 (Homo sapiens) = biological target: T3, OR11H4 (Homo sapiens) (UniProt Q8NGC9)
T3 sequence (whole entry): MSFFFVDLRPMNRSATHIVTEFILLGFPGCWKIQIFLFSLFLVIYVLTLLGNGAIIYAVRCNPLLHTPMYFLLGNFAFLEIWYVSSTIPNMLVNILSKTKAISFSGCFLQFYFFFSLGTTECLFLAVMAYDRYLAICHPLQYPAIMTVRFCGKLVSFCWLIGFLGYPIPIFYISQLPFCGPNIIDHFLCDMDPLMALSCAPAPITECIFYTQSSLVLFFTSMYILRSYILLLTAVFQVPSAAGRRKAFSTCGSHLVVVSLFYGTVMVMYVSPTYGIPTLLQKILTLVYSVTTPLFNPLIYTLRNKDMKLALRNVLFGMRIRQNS
Procedure, shortened: as §1

OR11H6 (Homo sapiens) = biological target: T4, OR11H6 (Homo sapiens) (UniProt Q8NGC7)
T4 sequence (whole entry): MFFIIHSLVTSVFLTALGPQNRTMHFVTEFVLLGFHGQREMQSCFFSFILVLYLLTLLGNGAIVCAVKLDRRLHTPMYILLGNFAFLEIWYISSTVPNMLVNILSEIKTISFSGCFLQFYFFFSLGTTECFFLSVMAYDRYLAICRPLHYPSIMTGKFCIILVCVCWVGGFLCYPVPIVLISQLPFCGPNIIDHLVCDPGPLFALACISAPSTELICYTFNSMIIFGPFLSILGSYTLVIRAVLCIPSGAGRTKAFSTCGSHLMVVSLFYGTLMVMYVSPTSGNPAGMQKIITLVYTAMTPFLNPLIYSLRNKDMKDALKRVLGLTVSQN
Procedure, shortened: as §1

OR11H7 (Homo sapiens) = OR11H7 (Homo sapiens) (UniProt Q8NGC8)
Procedure, shortened: as §1

OR11L1 (Homo sapiens) = biological target: T5, OR11L1 (Homo sapiens) (UniProt Q8NGX0)
T5 sequence (whole entry): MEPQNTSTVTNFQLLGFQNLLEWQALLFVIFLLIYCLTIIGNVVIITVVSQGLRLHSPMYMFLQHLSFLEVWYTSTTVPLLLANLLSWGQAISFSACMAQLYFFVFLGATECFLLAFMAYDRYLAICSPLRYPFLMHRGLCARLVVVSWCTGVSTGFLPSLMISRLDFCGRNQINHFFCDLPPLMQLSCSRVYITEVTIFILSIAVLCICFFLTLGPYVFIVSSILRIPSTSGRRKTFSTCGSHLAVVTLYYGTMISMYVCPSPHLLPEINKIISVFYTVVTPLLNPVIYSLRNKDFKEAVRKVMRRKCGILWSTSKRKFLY
Procedure, shortened: as §1

OR12D1 (Homo sapiens) = OR12D1 (Homo sapiens) (UniProt P0DN82)
Procedure, shortened: as §1

OR12D2 (Homo sapiens) = biological target: T6, OR12D2 (Homo sapiens) (UniProt P58182)
T6 sequence (whole entry): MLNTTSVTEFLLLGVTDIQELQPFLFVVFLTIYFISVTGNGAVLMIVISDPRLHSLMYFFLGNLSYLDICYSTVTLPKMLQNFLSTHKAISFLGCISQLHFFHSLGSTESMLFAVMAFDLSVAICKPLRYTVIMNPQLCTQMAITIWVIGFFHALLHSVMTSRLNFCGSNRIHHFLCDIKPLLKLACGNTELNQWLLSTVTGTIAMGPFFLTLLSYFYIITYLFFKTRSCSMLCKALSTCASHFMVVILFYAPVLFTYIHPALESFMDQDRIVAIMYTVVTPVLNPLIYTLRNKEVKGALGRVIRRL
Procedure, shortened: as §1

OR12D3 (Homo sapiens) = biological target: T7, OR12D3 (Homo sapiens) (UniProt Q9UGF7)
T7 sequence (whole entry): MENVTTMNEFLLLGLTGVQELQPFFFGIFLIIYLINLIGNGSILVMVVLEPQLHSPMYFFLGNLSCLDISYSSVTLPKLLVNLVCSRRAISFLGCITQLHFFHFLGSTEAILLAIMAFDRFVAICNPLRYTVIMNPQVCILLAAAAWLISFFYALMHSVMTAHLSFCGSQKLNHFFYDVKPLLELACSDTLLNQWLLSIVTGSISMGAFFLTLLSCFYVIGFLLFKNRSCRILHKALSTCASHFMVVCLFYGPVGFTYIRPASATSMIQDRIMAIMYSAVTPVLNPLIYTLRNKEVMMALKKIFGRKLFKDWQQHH
Procedure, shortened: as §1

OR13A1 (Homo sapiens) = biological target: T8, OR13A1 (Homo sapiens) (UniProt Q8NGR1)
T8 sequence (whole entry): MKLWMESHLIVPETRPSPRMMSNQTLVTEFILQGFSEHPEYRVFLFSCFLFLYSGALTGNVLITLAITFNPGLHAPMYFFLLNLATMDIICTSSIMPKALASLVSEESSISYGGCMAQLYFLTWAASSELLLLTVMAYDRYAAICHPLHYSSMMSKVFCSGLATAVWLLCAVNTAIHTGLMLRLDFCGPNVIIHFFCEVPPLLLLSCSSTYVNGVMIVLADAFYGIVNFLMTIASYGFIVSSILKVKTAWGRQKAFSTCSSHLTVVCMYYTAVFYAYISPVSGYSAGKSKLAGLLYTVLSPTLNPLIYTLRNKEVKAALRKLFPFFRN
Procedure, shortened: as §1

OR13C2 (Homo sapiens) = biological target: T9, OR13C2 (Homo sapiens) (UniProt Q8NGS9)
T9 sequence (whole entry): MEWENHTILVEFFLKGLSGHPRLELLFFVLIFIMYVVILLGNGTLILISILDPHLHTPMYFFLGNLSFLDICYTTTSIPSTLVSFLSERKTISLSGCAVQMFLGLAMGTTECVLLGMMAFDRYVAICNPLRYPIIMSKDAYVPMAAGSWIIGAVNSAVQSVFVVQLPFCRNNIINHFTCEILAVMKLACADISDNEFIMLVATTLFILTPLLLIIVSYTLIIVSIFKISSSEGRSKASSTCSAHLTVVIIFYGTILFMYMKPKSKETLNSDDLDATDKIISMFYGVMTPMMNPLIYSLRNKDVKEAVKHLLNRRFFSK
Procedure, shortened: as §1

OR13C3 (Homo sapiens) = biological target: T10, OR13C3 (Homo sapiens) (UniProt Q8NGS6)
T10 sequence (whole entry): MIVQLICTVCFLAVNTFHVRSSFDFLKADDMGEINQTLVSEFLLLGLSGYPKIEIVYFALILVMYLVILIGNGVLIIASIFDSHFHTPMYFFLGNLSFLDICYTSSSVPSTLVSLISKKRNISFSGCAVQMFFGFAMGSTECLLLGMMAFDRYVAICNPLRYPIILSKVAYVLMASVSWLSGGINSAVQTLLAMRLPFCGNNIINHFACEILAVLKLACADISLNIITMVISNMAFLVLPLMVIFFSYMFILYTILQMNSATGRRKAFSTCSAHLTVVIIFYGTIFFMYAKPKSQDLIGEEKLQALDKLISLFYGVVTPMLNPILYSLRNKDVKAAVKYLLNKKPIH
Procedure, shortened: as §1

OR13C4 (Homo sapiens) = biological target: T11, OR13C4 (Homo sapiens) (UniProt Q8NGS5)
T11 sequence (whole entry): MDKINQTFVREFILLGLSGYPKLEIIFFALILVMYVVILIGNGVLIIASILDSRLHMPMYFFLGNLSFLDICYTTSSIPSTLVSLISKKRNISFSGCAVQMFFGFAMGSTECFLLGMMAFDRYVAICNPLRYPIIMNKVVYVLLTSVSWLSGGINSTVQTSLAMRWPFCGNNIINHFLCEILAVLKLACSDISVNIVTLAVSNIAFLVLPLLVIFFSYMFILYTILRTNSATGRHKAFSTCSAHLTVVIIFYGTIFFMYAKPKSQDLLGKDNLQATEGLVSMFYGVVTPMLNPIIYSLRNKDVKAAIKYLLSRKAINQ
Procedure, shortened: as §1

OR13C5 (Homo sapiens) = biological target: T12, OR13C5 (Homo sapiens) (UniProt Q8NGS8)
T12 sequence (whole entry): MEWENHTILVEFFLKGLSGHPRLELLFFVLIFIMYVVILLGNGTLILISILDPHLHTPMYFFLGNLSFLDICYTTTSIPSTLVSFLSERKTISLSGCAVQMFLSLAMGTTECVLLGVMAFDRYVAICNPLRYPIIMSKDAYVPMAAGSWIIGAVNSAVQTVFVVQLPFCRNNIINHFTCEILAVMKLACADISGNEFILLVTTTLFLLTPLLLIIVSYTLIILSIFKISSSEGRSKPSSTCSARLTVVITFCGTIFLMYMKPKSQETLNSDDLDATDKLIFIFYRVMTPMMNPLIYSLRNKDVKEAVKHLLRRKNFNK
Procedure, shortened: as §1

OR13C7 (Homo sapiens) = OR13C7 (Homo sapiens) (UniProt P0DN81)
Procedure, shortened: as §1

OR13C8 (Homo sapiens) = biological target: T13, OR13C8 (Homo sapiens) (UniProt Q8NGS7)
T13 sequence (whole entry): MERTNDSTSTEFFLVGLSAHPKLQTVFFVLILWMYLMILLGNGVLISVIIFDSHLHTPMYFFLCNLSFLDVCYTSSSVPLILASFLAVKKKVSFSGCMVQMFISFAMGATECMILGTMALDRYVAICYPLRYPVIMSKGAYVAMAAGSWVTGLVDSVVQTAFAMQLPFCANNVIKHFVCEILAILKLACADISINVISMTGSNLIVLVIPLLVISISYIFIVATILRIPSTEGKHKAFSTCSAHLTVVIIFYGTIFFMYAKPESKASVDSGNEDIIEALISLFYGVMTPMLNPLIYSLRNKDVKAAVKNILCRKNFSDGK
Procedure, shortened: as §1

OR13C9 (Homo sapiens) = biological target: T14, OR13C9 (Homo sapiens) (UniProt Q8NGT0)
T14 sequence (whole entry): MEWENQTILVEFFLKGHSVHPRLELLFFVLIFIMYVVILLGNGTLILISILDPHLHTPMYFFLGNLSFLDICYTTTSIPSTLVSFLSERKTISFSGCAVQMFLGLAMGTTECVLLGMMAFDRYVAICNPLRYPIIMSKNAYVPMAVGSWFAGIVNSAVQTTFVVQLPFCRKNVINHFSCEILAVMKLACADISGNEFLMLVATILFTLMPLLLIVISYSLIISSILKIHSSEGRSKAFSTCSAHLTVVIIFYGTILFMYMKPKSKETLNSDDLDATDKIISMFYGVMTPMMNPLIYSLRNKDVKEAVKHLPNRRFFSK
Procedure, shortened: as §1

OR13D1 (Homo sapiens) = biological target: T15, OR13D1 (Homo sapiens) (UniProt Q8NGV5)
T15 sequence (whole entry): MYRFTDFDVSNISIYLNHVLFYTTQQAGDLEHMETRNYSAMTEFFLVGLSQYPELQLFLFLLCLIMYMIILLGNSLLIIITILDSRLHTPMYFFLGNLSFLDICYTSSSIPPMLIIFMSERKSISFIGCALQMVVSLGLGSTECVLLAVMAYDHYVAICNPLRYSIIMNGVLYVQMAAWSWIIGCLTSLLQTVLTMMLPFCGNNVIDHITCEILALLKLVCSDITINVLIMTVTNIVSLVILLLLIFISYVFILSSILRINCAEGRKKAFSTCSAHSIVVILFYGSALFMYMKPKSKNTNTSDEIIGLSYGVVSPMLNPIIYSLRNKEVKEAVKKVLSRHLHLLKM
Procedure, shortened: as §1

OR13F1 (Homo sapiens) = biological target: T16, OR13F1 (Homo sapiens) (UniProt Q8NGS4)
T16 sequence (whole entry): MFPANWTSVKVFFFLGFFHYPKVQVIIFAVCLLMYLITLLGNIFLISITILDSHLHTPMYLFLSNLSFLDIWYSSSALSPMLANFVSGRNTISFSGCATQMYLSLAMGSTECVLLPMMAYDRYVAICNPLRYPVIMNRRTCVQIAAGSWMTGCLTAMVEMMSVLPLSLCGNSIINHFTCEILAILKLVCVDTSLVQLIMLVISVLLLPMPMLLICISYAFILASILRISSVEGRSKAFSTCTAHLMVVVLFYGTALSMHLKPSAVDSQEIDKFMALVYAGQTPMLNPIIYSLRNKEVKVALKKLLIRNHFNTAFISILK
Procedure, shortened: as §1

OR13G1 (Homo sapiens) = biological target: T17, OR13G1 (Homo sapiens) (UniProt Q8NGZ3)
T17 sequence (whole entry): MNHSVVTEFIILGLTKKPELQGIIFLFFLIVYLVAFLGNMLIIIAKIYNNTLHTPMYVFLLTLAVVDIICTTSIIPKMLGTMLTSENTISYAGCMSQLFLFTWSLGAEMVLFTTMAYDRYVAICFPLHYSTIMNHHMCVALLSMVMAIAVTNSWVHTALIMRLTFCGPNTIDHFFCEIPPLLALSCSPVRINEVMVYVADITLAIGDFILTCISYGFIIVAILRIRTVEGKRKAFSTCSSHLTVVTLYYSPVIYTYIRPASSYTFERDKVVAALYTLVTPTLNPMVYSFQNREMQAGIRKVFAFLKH
Procedure, shortened: as §1

Measured: odorant receptor agonist call

Sequence of OR12D1 (Homo sapiens) (P0DN82 as listed by the source): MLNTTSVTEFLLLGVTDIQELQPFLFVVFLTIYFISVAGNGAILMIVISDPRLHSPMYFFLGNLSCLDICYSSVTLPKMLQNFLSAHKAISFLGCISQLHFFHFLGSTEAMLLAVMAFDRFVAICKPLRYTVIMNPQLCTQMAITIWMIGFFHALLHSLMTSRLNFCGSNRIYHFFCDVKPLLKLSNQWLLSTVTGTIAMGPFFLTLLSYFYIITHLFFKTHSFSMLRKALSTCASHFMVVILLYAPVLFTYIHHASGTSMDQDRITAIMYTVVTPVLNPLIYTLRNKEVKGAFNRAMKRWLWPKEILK
Sequence of OR13C7 (Homo sapiens) (P0DN81 whole entry): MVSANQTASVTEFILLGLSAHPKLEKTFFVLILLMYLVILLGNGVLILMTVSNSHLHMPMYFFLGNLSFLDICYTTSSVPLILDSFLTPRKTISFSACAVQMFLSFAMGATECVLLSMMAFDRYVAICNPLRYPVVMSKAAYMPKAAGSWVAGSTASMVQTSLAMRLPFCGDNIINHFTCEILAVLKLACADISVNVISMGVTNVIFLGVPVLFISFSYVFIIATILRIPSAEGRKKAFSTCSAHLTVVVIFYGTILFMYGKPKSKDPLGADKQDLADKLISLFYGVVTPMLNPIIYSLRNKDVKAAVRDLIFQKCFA
Sequence of OR11H7 (Homo sapiens) (Q8NGC8 whole entry): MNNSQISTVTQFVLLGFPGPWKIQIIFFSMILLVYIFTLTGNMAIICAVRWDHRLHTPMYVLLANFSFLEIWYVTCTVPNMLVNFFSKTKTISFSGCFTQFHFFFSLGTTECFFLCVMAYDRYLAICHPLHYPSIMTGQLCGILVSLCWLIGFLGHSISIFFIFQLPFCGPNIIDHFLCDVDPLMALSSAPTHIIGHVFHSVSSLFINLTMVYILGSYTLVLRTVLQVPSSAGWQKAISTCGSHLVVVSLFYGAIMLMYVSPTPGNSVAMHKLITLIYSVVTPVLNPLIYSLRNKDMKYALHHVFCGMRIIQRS

CC(=O)c1c(C)c([N+](=O)[O-])c(C(C)(C)C)c([N+](=O)[O-])c1C
inactive: all assays above

CCCC(S)CCOC(C)=O (configuration not stated)
not listed: OR11H7 (Homo sapiens) | OR12D1 (Homo sapiens) | OR13C7 (Homo sapiens)
inactive: all other assays above
